From PubChem BioAssay
Compounds with a hit are over-represented: about 2.2% of the library has one in this group of screens.
Efflux pump inh: antifungal efflux pump inhibition, Nile Red retention; S. cerevisiae Candida pump triplex; inhibition, % at 10 µM; 330,000 tested, 0.44% active; AID 485275;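 active means plate passing quality check with inhibition over a set limit, or well fluorescence over plate mean plus 4 SD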;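 further: Nile Red retained in pooled yeast measured as flow cytometry median fluorescence; 0% = buffer negative control and 100% = Enniatin B positive control; higher means more Nile Red kept so more efflux inhibition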
PolyA inhibitor: yeast polyadenylation inhibition. S. cerevisiae SKY197-pL101 polyadenylation reporter, beta-gal luminescence; efflux-impaired pdr1/pdr3 knockout yeast; score 100 = 6 SD above DMSO. activity score, % at 12 µM. 300,000 tested, 0.02% active. AID 1875;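 active means lowest replicate activity score at least 50, where 100 means six control SD above control mean; inconclusive means lowest score under 50 but half or more replicates reach 50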;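 further: yeast exposed to compound for 9 h at 30 °C; higher score means more reporter readthrough which indicates perturbed polyadenylation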
T cruzi inh: T. cruzi replication inhibition; T. cruzi beta-gal in NIH3T3, luminescence, 90 h; inhibition, % (no concentration beside the values); 300,000 tested, 1.4% active; AID 1885;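 active means mean inhibition across valid replicates above about 55%, limit read from the data; inconclusive means mean below that limit but half or more replicates reach it; inactive means mean below it, under half of replicates reach it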;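 further: signal also drops with host cell toxicity which is not excluded here; 0% = plate median of DMSO wells and 100% = zero luminescence signal; higher percent means less beta-gal luminescence so fewer parasites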
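System: Mouse NIH/3T3 fibroblasts infected with β-gal-expressing T. cruzi Tulahuen C4 | Quantity: NIH/3T3 cells, 5,000 per well | Reagent: 5000 reporter trypomastigotes per well | Dosing: Compound pinned at 50 nL/well, DMSO | Schedule: 3 h host attachment, then at least 90 h co-culture | Detection: GalScreen luminescence, 60 min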
HDAC3 inh: blocks human histone deacetylase 3 | O15379 | inhibition, % at 8.3 µM | recombinant HDAC3, fluorogenic peptide/trypsin coupled, fluorescence | AID 2718 | 320,000 tested, 0.15% active; in the data active means inhibition above about 26%, passing the limit was not always enough; inconclusive means no clear call, values can overlap the other calls
Target sequence (O15379 whole entry, looked up): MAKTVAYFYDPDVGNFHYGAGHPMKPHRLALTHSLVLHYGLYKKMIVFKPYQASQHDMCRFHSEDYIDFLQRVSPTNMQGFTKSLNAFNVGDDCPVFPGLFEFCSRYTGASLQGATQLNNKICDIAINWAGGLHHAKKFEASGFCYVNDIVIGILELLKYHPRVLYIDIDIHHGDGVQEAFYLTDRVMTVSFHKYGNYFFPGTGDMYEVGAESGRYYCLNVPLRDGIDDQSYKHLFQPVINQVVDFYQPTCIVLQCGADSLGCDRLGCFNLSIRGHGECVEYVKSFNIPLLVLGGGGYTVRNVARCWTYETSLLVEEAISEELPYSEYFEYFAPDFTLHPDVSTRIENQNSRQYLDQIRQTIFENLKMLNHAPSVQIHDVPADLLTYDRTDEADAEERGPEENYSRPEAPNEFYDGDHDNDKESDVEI
AI-2 QS mod: Vibrio harveyi AI-2 quorum sensing modulation | AID 2094 | activity change, % at 7.5 µM | Vibrio harveyi JMH597 AI-2 luminescence/OD600 ratio, 9 h; stronger effect = lower value; strain lacks LuxN and CqsS sensors; 0 = neutral-control median | 300,000 tested, 0.4% active; in the data active means activity change below about -75%, passing the limit was not always enough; inconclusive means no clear call, values can overlap the other calls;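 further: luminescence divided by OD600 gain over 9 h not by final OD600 alone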
Yeast cmpd fluor: counter-screen for efflux pump inhibitors: compound fluorescence | S. cerevisiae AD/pABC3, flow cytometry | 1,700 tested, 4% active | fluorescence ratio to DMSO, % at 10 µM | shares compounds with Efflux pump inh;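 active means fluorescence ratio to DMSO above its plate's cutoff, the plate mean ratio plus 5 SD, cut at about 210% in these data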;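 further: unstained yeast with no Nile Red so the signal is compound autofluorescence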
CaMdr1 efflux inh: blocks the Candida albicans Mdr1 efflux pump in yeast | shares compounds with Efflux pump inh | S. cerevisiae AD/CaMDR1, Nile Red efflux, flow cytometry | inhibition, % at 10 µM | 1,700 tested, 1% active | AID 588518; in the data active means inhibition above about 26%;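 further: 0% = DMSO vehicle and 100% = reference inhibitor; higher means more Nile Red retained so more efflux inhibition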
CaCdr2 efflux inh: Candida Cdr2 efflux pump inhibition | shares compounds with Efflux pump inh | S. cerevisiae AD/CaCDR2, Nile Red retention, flow cytometry | Nile Red retention ratio vs DMSO, % at 10 µM | 1,700 tested, 4% active | AID 588520; in the data active means Nile Red retention ratio vs DMSO above about 190%;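 further: higher ratio means more blocking of Cdr2 efflux of the dye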
CaCdr1 efflux inh: inhibitors of Candida albicans Cdr1 efflux pump; S. cerevisiae AD/CaCDR1, Nile Red efflux, flow cytometry; inhibition, % at 10 µM; 1,700 tested, 1% active; shares compounds with Efflux pump inh;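 active means inhibition above the screen-wide mean plus twice its standard deviation, cut at about 32% in these data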
The depositor's hits bear a star; ? = inconclusive; . = no result given; + = active, no number.

SMILES	Efflux pump inh	PolyA inhibitor	T cruzi inh	HDAC3 inh	AI-2 QS mod	Yeast cmpd fluor	CaMdr1 efflux inh	CaCdr2 efflux inh	CaCdr1 efflux inh
CCSC1=N/C(=C/c2ccsc2)C(=O)N1c1ccccc1	0	-1	24	7	5	.	.	.	.
COc1ccc(C2/C=C\CN3CCC[C@H]3C(=O)N2Cc2ccc(F)cc2)cc1 (some centres not stated)	0	.	.	.	.	.	.	.	.
Cc1cc(-c2ccccc2)nc(Cl)c1C#N	0	7	-5	0	5	.	.	.	.
O=C(O)C(c1ccccc1)N1C(=O)/C(=C\c2ccc(O)c(O)c2)SC1=S (configuration not stated)	2.0*	19	-15	18	1	116	0	125	0
Cc1ccc(Sc2ncccc2C(=O)O)cc1C	0	-1	-19	-6	-86*	.	.	.	.
CCN(CC)c1cccc(OCC(=O)N(C)CCC#N)c1	2.1*	8	25	-6	18	202	1	142	1
C=CCc1cccc(/C=N/NC(=O)CCCNc2ccc(C)cc2)c1O	0	1	-14	2	-7	.	.	.	.
CC[n+]1c(/C=C/Nc2ccccc2)sc2ccccc21	0	-1	34	?	11	.	.	.	.
CCOc1ccc(C(=O)NCc2ccco2)cc1	1.2*	7	-2	3	21	105	0	108	0
CCOc1ccc(S(=O)(=O)N2CCCCC2)cc1NC(=O)CN1C(=O)NC(C)(c2ccc(C)cc2)C1=O (configuration not stated)	0	-7	31	.	12	.	.	.	.
Cn1c(-c2ccccc2)cnc1SCC(=O)N1CCCc2ccccc21	15*	12	12	2	-2	108	0	116	0
Cc1cc(Cl)c(OCCCn2ccnc2)c(Br)c1	16*	3	45	1	23	94	0	95	0
O=C(c1cc(COc2ccc(-n3cncn3)cc2)on1)N1CCCC1	9.9*	14	-4	-6	44	105	0	106	0
COc1ccc(C23CC4CC(CC(C(=O)O)(C4)C2)C3)c(F)c1	0	-5	-16	-3	6	.	.	.	.
CC(C(=O)NC1CCCCC1)N1CCN(S(=O)(=O)c2cccs2)CC1 (configuration not stated)	0	.	.	-3	.	.	.	.	.
O=S(=O)(c1ccccc1)n1c(C(O)c2ccccn2)cc2ccccc21 (configuration not stated)	0	-27	-4	-2	17	.	.	.	.
O=C(NCCCN1CCOCC1)c1cccc(S(=O)(=O)N2CCOCC2)c1	106*	.	.	-3	.	103	0	104	0
N#C/C(=C\c1ccc(O)c(O)c1)C(=O)Nc1ccccc1	0	.	.	6	.	.	.	.	.
COc1ccc(-c2nc3ccccc3c(=O)n2CCOc2ccc(C)cc2C)cc1	0.7*	-9	17	2	9	103	0	112	0
CCOC(=O)C1(Cc2ccc(OC)cc2)CCN(C(=O)c2cc3ccccc3[nH]2)CC1	0.5*	1	6	-1	16	92	0	110	0
CCOC(=O)c1cc2sccc2n1CC(=O)c1ccc2c(c1)OCCO2	0.5*	-8	2	5	1	102	0	95	0
CC1Cc2ccccc2N1CC(=O)Nc1ccc2c(c1)OCO2 (configuration not stated)	12*	-6	-1	-6	17	134	1	104	1
C[C@@H]1CC[C@]2(C(=O)O)CC[C@]3(C)C(=CCC4[C@]56CC[C@@](O)(OC5)C(C)(C)C6CC[C@]43C)C2[C@H]1C (some centres not stated)	1.4*	.	.	12	.	104	0	204*	0
O=C1C(=O)N(CC2CCCO2)C(c2ccccc2[N+](=O)[O-])/C1=C(/O)c1ccccc1 (configuration not stated)	1.4*	7	-13	?	-7	85	0	96	0
CC[n+]1c(/C=C/C=C/N(C(C)=O)c2ccccc2)sc2cc(OC)ccc21	3.5*	.	.	45*	.	346*	2	123	1
SMILES	Efflux pump inh	PolyA inhibitor	T cruzi inh	HDAC3 inh	AI-2 QS mod	Yeast cmpd fluor	CaMdr1 efflux inh	CaCdr2 efflux inh	CaCdr1 efflux inh
CCC(=O)/C=C1/Sc2ccccc2N1CC	0	-19	9	8	16	.	.	.	.
COc1ccc(OC)c(-c2nc(C(N)=O)c3[nH]c(=O)n(-c4ccc(F)cc4)c3n2)c1	0	17	-6	1	-10	80	0	89	0
N#Cc1cnc(NN)nc1	0.9*	9	-19	0	30	107	0	106	0
CCOc1ccccc1NC(=O)COC(=O)COc1c(Cl)cc(Cl)c2ccc(C)nc12	0	8	-12	8	15	.	.	.	.
Cc1ccc2[nH]c(C)c(/C=C/c3cc[n+](C)cc3)c2c1	20*	1	57*	17	-5	+	16	317*	15
O=C(O)c1cccc2c1C(=O)c1ccc(-c3ccc(Cl)c(C(F)(F)F)c3)cc1S2(=O)=O	0	.	.	0	.	.	.	.	.
Cc1ccc(-n2c(C)nnc2SCC(=O)NC2CCCC2)cc1	0	-1	1	-5	16	.	.	.	.
CC(C)Cc1ccc(C(C)C(N)=NCCc2ccccc2)cc1 (configuration not stated)	0	-13	47	-10	16	.	.	.	.
Cc1ccc(/C=c2\sc3nc(-c4cccs4)nn3c2=O)o1	0.5*	1	-5	8	-4	110	0	89	0
COC(=O)C1=C(C)OC(N)=C(C#N)C1c1c(C)nn(C)c1C (configuration not stated)	6.5*	17	-6	-2	11	96	0	107	0
Cc1cccc(OCC(=O)NCc2nc(-c3ccccc3)no2)c1	0	-10	-7	-6	23	.	.	.	.
C=CCC[C@H](Cc1ccc(F)cc1)C(=O)OC[C@H](Cc1c[nH]c2ccccc12)NC(=O)[C@@H](CC=C)CC(=O)N(CCO)Cc1ccccc1	2	.	.	-4	.	.	.	.	.
